Laboratory results taken from PubChem BioAssay AID504382 (The Scripps Research Institute Molecular Screening Center, 2011).
About 460 (18%) of roughly 2,500 compounds were called active.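 Rule for the calls: active = mean activation above a cutoff of low control average plus 3 SD from the earlier screen (cut at about 12% in these data); inactive = the rest.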 Only a sample is shown.

experiment: IANBD-channel fluorescence artefacts in buffer – biochemical, artefact control for cardiac RTF calcium sensitizer project, confirmation (AID 504382); settings: IANBD fluorescence interference counterscreen, EC20 Ca2+, at 7.2 µM, stronger effect = higher value, scaled: EC20 calcium 0, EC100 calcium 100
Summary of the method: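 Medium: MOPS/KCl/MgCl2/EGTA/NTA/DTT buffer, pH 7.2 | Reagent: EC20 calcium, 0.472 mM | Compound dosing: 7.2 µM single dose | Times: 15 min compound exposure at 25 °C | Signal: Fluorescence, 480/540 nm | Measure: Interference relative to controls | Repeats: Triplicate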

Compound | fluorescence artifact activation
CC[n+]1c(/C=C/N(C)c2ccccc2)oc2ccccc21 | -0.02% (inactive)
Cc1ccc(S(=O)(=O)Nc2ccc3ncccc3c2[N+](=O)[O-])cc1 | 0.33% (inactive)
COc1ccc(NC(C)=O)cc1NC(=O)C1CCCN1C(=O)c1cccs1 (stereo not drawn) | -0.02% (inactive)
O=C(c1ccc(Nc2cccc(C(F)(F)F)c2)nc1)N1CCCC1 | 55.9% (active)
CCOC(=O)c1c(NCC(C)C)c2ccccc2[nH]c1=O | 39.3% (active)
Cc1cc(C)c(OCCOCCN2CCNCC2)c(C)c1 | 0.06% (inactive)
CC(=O)Nc1ccc2nc3c(=O)n(C)c(=O)n(C)c3nc2c1 | 1.77% (inactive)
CC(=O)Nc1ccc(N2C(=O)c3cccc4c(O)ccc(c34)C2=O)cc1 | 0.2% (inactive)
COCCn1c(=O)c2ccccc2c2ccccc2c1=O | 17.2% (active)
O=c1c(/C=N/Nc2ccccc2)c(Sc2nnnn2-c2ccccc2)nc2ccccn12 | -0.06% (inactive)
CC1CC(C)CN(CCOCCSc2ccccc2)C1 (stereo not drawn) | 28.4% (active)
COc1ccc(C2C(C(=O)c3cccs3)=C(O)C(=O)N2c2nncs2)cc1 (stereo not drawn) | 5.56% (inactive)
Cc1ccc(CNC(=O)CCS(=O)(=O)c2cc3c(cc2C)NC(=O)CO3)cc1 | 0.29% (inactive)
CCN1C(=O)[C@@H]2Cc3c([nH]c4ccccc34)C(c3ccc(OC)cc3)N2C1=S (stereo partly drawn) | -0.08% (inactive)
C[C@H](CO)N1C[C@H](C)[C@@H](CN(C)Cc2ccncc2)Oc2c(NC(=O)c3ccncc3)cccc2C1=O | 1.32% (inactive)
COc1ccc(OC)c(/C=N/N=C(\N)c2nonc2N)c1 | 9.14% (inactive)
N#CC12COC3(CCCCC3C1(C#N)C#N)OC2=N (stereo not drawn) | 0.14% (inactive)
CN1/C(=C\C(=O)c2ccco2)C(C)(C)c2ccccc21 | -0.02% (inactive)
S=C1NC2=C(CCCC2=C2SCCCS2)C(c2ccccc2)N1 (stereo not drawn) | 0.29% (inactive)
CC1=C/C(=C\C=C(C#N)C#N)N(C)c2ccccc21 | 0.3% (inactive)
Cc1cc(/C=C2\SC(=S)N(Cc3ccco3)C2=O)c(C)n1-c1cccnc1 | 10.8% (inactive)
COC(=O)[C@H](Cc1ccccc1)NC(=O)Nc1ccc(OC)cc1 | 0.02% (inactive)

Compound | fluorescence artifact activation
CCN1CCN(Cc2c(O)ccc3c2O/C(=C\C=C\c2ccccc2)C3=O)CC1 | 20.6% (active)
Cc1ccc2c(c1)c(/C=C/c1cc[n+](C)cc1)c(C)n2C | 1.43% (inactive)
NS(=O)(=O)c1ccc(-c2ccc(/C=C3\SC(=S)N(C4CCS(=O)(=O)C4)C3=O)o2)cc1 (stereo not drawn) | 3.08% (inactive)
O=C(CSc1ccc(Cl)cc1)Nc1cccc(NC(=O)c2ccco2)c1 | 0.39% (inactive)
O=C/C(=C\Nc1ccc(S(=O)(=O)CCO)cc1)c1nc2cc(Cl)ccc2o1 | 20.2% (active)
O=C(Nc1ccc(S(=O)(=O)Nc2ncccn2)cc1)C1CC(=O)N(c2ccccc2)C1 (stereo not drawn) | -0.09% (inactive)
c1ccc2c(c1)CCCN2Cc1nnc2n1CCCCC2 | 37% (active)
O=C1c2ccccc2C(Nc2cccnc2)N1Cc1ccccc1Cl (stereo not drawn) | 10.4% (inactive)
COc1ccc(N=C(N)N=C(N)N)c(OC)c1 | 0% (inactive)
C=CCNc1sc(C(=O)c2ccc(Br)s2)c(N)c1C#N | 37% (active)
O=C(O)CCNc1cc(N2CCN(C(=O)c3ccco3)CC2)c2noc3c2c1C(=O)c1ccccc1-3 | -0.01% (inactive)
O=C(NC(=S)NCCN1CCOCC1)c1ccc(F)cc1 | 21.2% (active)
COC(=O)C1=C(CSc2nc3c(cc2C#N)CN(C)CC3)OC(N)=C(C#N)C1c1ccccc1F (stereo not drawn) | 3.38% (inactive)
CN1CCc2c(sc3c2C(=O)NC(c2cccs2)N3)C1 (stereo not drawn) | 0.27% (inactive)
CCc1ccccc1NC(=S)NCc1cccn1C | -0.01% (inactive)
N#Cc1ccccc1OCC(=O)OCC(=O)c1ccc2c(c1)NC(=O)CO2 | 5.5% (inactive)
CN1CCS/C1=C/C=C1/SC(=S)N(Cc2ccccc2)C1=O | -0.03% (inactive)
COc1cc(OC)cc(C(=O)NCC(=O)OC2CCOC2=O)c1 (stereo not drawn) | 6.1% (inactive)
CCC1(C)COC(c2ccc(OC)c(OC)c2)OC1 (stereo not drawn) | 0.06% (inactive)
O=C(O)CCCN1C(=O)/C(=C/c2cn(-c3ccccc3)nc2-c2cccs2)SC1=S | 54.1% (active)
N#CCC(=O)N/N=C/c1ccc(N2N=C(c3ccccc3)CC2c2ccccc2)cc1 (stereo not drawn) | -0.02% (inactive)
O=C1c2cccc3c(N4CCCCC4)ccc(c23)C(=O)N1c1cccc(O)c1 | 6.35% (inactive)

Compound | fluorescence artifact activation
CC(C)C(C(=O)O)N1C(=O)/C(=C/c2cccn2C)SC1=S (stereo not drawn) | 12.3% (active)
COc1cccc(C2CC(c3ccccc3)n3ncnc3N2)c1 (stereo not drawn) | 7.41% (inactive)
CC(=O)Nc1cccc(NC(=O)CSc2nnc(Cc3cccn3C)n2CCc2ccccc2)c1 | 2.41% (inactive)
Cc1ccc(OCCCC(=O)NC2CCCCC2)cc1 | 0% (inactive)
CC1=NN(c2ccc(Br)cc2)C(=O)/C1=C/c1ccc(-c2ccccc2C(=O)O)o1 | 0.09% (inactive)
CCNC(=O)/C(C#N)=C/c1c(N2CCN(Cc3ccc4c(c3)OCO4)CC2)nc2c(C)cccn2c1=O | 0.06% (inactive)
O=C(COc1ccccc1F)NC1CC1 | 10.7% (inactive)
CCOC(=O)C(CCCCCCC(NC(C)=O)(C(=O)OCC)C(=O)OCC)(NC(C)=O)C(=O)OCC | -0.02% (inactive)
COc1ccc(CN2CCC(=O)N([C@H](CO)c3ccccc3)CC2)cc1 | 6.01% (inactive)
NC(=O)C1CCN(c2ccc3c(c2)S(=O)(=O)c2ccccc2C3=O)CC1 | 0.05% (inactive)
O=C1CSC(=S)N1c1ccc(O)cc1 | 0.03% (inactive)
COc1ccccc1N1CCN(c2ccc([N+](=O)[O-])cc2Cl)CC1 | 18.9% (active)
C=CCN1C(=O)[C@@H]2Cc3c([nH]c4ccccc34)C(c3ccc(O)cc3)N2C1=S (stereo partly drawn) | -0.05% (inactive)
NC(=O)c1c(NC(=O)c2ccccc2)sc2c1CCN(Cc1ccccc1)C2 | 37.1% (active)
COc1ccc(-c2noc(CCC(=O)NCCc3ccccc3)n2)cc1 | 0.2% (inactive)
CN(C)c1ccc(/C=C(/C#N)C(=O)NCc2ccccc2)o1 | 2.9% (inactive)
CC1(C)NC(=O)N(CCCCOc2ccc(Cl)cc2)C1=O | 0.28% (inactive)
Cc1ccc(-c2noc(-c3c(C)noc3C)n2)cc1 | 2% (inactive)
COc1cccc2c1C(=O)c1c(O)c3c(c(O)c1C2=O)CC(O)(C(C)=O)CC3OC1CC(O)C(O)C(C)O1 (stereo not drawn) | 24.9% (active)
Cc1cccc(C)c1-n1c(C)nn(-c2ncc(C(F)(F)F)cc2Cl)c1=O | 0.09% (inactive)
CCCCC1=CC2=C(c3ccco3)C(=O)C(C)(OC(=O)c3ccc(OC)cc3)C(=O)C2=CN1CCc1ccccn1 (stereo not drawn) | 5.57% (inactive)
CCOC(=O)c1c(/N=C/c2cccc([N+](=O)[O-])c2O)sc(C)c1C | 2.1% (inactive)

Compound | fluorescence artifact activation
CCOC(=O)c1[nH]cnc1C(=O)Nc1ccccn1 | 0.74% (inactive)
COc1cccc2c1OC1(C)CC2NC(=O)N1Cc1ccccc1 (stereo not drawn) | 1.11% (inactive)
CN(C)c1ccc(/C=C/c2cc[n+](C)cc2)cc1 | 14.5% (active)
O=C(C1=NN[C@@H]2C(=O)N(c3ccccc3C(F)(F)F)C(=O)[C@H]12)c1ccc2ccccc2n1 | 22.3% (active)
CC(C)(C)C(=O)/C=c1\s/c(=C\c2ccc(-c3ccc([N+](=O)[O-])cc3)o2)c(=O)n1CC(=O)NC(N)=O | 7.12% (inactive)
Cc1ccccc1OCCC(=O)Nc1cc(S(=O)(=O)N2CCCCC2)ccc1N1CCN(C)CC1 | 4.83% (inactive)
O=C1CCC(=O)N1CC(O)COc1ccccc1 (stereo not drawn) | 61.5% (active)
COc1cccc(/C=N/c2nc3ccccc3[nH]2)c1O | 0.01% (inactive)
COC(=O)c1c(NC(=O)c2ccnn2C)sc(C)c1C | 0.09% (inactive)
CC(=O)/C(C=Nc1noc(C)c1Br)=C(\C)O | 11.4% (inactive)
Cc1ccc(Cn2cc(CCC(=O)O)c3ccccc32)cc1 | 2.34% (inactive)
Brc1ccc(-c2noc(-c3ccccn3)n2)o1 | 0.61% (inactive)
COc1ccc(C2NN=C(c3c[nH]c4ccccc34)C2O)cc1 (stereo not drawn) | 8.63% (inactive)
CC(=O)Nc1ccc(S(=O)(=O)NCCC(=O)OCC(=O)c2cc(C)ccc2C)cc1 | 0.05% (inactive)
COCCCn1c(=O)/c(=C\c2cccc(OC)c2OC)s/c1=C(/C#N)C(=O)Nc1ccc(C(=O)O)cc1 | 2.82% (inactive)
CCOC(=O)c1sc(-c2ccc(F)cc2)cc1NC(=O)Nc1ccccc1OC | 7.09% (inactive)
Cc1cc(C)n2nc3nc4c(cc3c2n1)CCCC4 | 28.7% (active)
COc1cc(/C=C2\Oc3cc(O)ccc3C2=O)ccc1O | 0.16% (inactive)
O=C(NC1CCCCC1)C(c1ccc(F)cc1)N(Cc1ccccc1)C(=O)CN1C(=O)c2ccccc2S1(=O)=O (stereo not drawn) | 27.8% (active)
Cc1c(CN2CCCC(C)C2)c(O)n(CCO)c(=O)c1C#N (stereo not drawn) | 1.74% (inactive)
O=C(CC1CCCC1)N1CCN(S(=O)(=O)c2ccccc2)CC1 | 0.13% (inactive)
C[C@H](CO)N1C[C@H](C)[C@@H](CN(C)C(=O)Nc2ccc(F)cc2)Oc2ccc(NS(C)(=O)=O)cc2C1=O | 0.09% (inactive)
